Reference: PMC3355778 (Frontiers in plant science, 2011)

Tests used:
Assay type in all cases: biochemical
[1] = biological target: T1, CPK16 (Arabidopsis thaliana, UniProt Q7XJR9); assay: Standard filter-based kinetic assay for kinase activity, CPK16
T1 sequence (Q7XJR9 1-571): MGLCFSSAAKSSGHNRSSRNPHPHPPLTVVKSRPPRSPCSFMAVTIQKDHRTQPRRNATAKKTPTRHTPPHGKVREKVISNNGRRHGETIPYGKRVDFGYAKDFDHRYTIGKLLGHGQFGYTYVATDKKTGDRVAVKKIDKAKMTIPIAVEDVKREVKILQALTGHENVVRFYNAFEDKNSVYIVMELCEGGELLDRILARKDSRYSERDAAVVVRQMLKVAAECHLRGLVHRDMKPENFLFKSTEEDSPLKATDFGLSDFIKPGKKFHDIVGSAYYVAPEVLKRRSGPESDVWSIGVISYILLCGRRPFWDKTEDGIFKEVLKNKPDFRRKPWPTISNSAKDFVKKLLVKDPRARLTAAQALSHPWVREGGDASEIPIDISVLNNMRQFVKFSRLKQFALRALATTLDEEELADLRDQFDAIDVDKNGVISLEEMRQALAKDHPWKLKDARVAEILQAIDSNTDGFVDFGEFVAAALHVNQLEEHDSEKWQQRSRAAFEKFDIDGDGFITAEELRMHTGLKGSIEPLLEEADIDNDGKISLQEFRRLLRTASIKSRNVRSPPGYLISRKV

[2] = biological target: CPK34 (Arabidopsis thaliana, UniProt Q3E9C0); assay: Standard filter-based kinetic assay for kinase activity, CPK34
Sequence of CPK34 (Q3E9C0 whole entry, the tested form may be a part): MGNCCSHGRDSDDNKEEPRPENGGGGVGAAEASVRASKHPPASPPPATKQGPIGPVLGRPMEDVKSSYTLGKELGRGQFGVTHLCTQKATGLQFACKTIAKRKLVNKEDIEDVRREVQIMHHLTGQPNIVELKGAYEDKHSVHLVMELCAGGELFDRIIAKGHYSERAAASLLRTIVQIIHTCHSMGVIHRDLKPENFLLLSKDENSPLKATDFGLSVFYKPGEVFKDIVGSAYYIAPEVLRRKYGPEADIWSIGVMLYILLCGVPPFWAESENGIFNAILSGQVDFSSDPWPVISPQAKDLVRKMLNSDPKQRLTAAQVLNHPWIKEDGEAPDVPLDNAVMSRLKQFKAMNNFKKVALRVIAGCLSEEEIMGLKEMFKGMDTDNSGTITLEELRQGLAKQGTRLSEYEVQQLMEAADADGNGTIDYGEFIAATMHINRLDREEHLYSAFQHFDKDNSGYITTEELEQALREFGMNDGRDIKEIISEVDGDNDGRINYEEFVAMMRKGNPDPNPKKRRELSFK
Outline: (§1)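 Recombinant Arabidopsis CPK, GST-N/6xHis-C fusion, affinity-purified. Reactions used 1 ng/µL kinase and 0.1 mg/mL BSA in Ca²⁺/EGTA-buffered kinase buffer (1.1 mM CaCl₂, 1 mM EGTA). Peptide substrate was 0–200 µM. Started with 50 µM ATP plus 0.375 µCi [γ-³³P]ATP, 12 min at RT. Aliquots went onto P81 paper, were washed in 75 mM phosphoric acid, and counted by scintillation. kcat is in nmol P/min/mg enzyme; KM by Lineweaver–Burk.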

[3] = biological target: T2, CPK1 (Arabidopsis thaliana, UniProt Q06850); assay: Standard filter-based kinetic assay for kinase activity, CPK1
T2 sequence (Q06850 1-610): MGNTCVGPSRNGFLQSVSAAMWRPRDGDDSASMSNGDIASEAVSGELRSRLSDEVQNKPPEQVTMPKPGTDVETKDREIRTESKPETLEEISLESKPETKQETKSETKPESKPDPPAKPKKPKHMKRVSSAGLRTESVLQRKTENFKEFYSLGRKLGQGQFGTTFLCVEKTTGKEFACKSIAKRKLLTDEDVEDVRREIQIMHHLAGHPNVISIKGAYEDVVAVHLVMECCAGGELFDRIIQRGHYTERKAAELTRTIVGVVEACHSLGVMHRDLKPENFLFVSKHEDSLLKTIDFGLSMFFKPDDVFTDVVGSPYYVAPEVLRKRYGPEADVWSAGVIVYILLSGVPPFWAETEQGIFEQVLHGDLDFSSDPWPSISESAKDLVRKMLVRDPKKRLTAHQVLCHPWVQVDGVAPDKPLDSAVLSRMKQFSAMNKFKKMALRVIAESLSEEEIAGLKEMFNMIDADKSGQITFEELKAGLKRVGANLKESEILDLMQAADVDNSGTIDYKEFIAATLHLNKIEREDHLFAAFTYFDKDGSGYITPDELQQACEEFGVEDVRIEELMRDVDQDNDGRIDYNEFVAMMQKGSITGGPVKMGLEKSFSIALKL
Outline: as §1

[4] = biological target: T3, CPK10 (Arabidopsis thaliana, UniProt Q9M9V8); assay: Standard filter-based kinetic assay for kinase activity, CPK10
T3 sequence (Q9M9V8 1-545): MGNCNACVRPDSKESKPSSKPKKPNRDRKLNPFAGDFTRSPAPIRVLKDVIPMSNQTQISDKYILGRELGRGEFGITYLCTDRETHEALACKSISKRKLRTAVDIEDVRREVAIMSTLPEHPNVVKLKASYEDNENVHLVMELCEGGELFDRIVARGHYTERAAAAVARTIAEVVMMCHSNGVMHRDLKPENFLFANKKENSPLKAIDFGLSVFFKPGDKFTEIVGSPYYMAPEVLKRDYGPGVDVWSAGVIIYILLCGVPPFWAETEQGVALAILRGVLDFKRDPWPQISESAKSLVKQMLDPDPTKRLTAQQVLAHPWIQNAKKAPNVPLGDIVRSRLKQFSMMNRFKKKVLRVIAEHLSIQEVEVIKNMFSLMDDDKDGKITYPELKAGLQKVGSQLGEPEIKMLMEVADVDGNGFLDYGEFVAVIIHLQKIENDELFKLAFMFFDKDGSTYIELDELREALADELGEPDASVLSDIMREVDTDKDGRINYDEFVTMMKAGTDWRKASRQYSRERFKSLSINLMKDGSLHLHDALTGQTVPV
Outline: as §1

[5] = Table 4, independent reaction 1 (first value in cell)
[6] = Table 4, independent reaction 2 (second value in cell)
[7] = Table 5, independent reaction 1 (first value in cell)
[8] = Table 5, independent reaction 2 (second value in cell)

Substance: KRFSFKKSFKLSGFSFKK [ach-400, reference compound]
- Kcat, CPK16 [1, 5]: 1795 nmol phosphate incorporated/min/mg CPK
- Kcat, CPK16 [1, 6]: 1429 nmol phosphate incorporated/min/mg CPK
- Kcat, CPK34 [2, 5]: 398 nmol phosphate incorporated/min/mg CPK
- Kcat, CPK34 [2, 6]: 541 nmol phosphate incorporated/min/mg CPK

Substance: PLARTLSVAGLPGKK [ach-393, Syntide-2, reference compound]
- kcat, CPK1 [3, 7]: 362 nmol phosphate incorporated/min/mg enzyme
- kcat, CPK1 [3, 8]: 482 nmol phosphate incorporated/min/mg enzyme
- kcat, CPK10 [4, 7]: 252 nmol phosphate incorporated/min/mg enzyme
- kcat, CPK10 [4, 8]: 217 nmol phosphate incorporated/min/mg enzyme
- Kcat, CPK34 [2, 7]: 155 nmol phosphate incorporated/min/mg enzyme
- Kcat, CPK34 [2, 8]: 225 nmol phosphate incorporated/min/mg enzyme

Substance: RYRRMERTSSMPRAS [jfh-097]
- Kcat, CPK16 [1, 5]: 3734 nmol phosphate incorporated/min/mg CPK
- Kcat, CPK16 [1, 6]: 2677 nmol phosphate incorporated/min/mg CPK
- Kcat, CPK34 [2, 5]: 502 nmol phosphate incorporated/min/mg CPK
- Kcat, CPK34 [2, 6]: 718 nmol phosphate incorporated/min/mg CPK

Substance: VKIISRIF[S]QRSFRR [jfh-515]
- Kcat, CPK16 [1, 5]: 5114 nmol phosphate incorporated/min/mg CPK
- Kcat, CPK16 [1, 6]: 4854 nmol phosphate incorporated/min/mg CPK
- Kcat, CPK34 [2, 5]: 223 nmol phosphate incorporated/min/mg CPK
- Kcat, CPK34 [2, 6]: 231 nmol phosphate incorporated/min/mg CPK

Substance: aDFLKRLLSaGMNPN [jfh-597]
- kcat, CPK1 [3, 7]: 5790 nmol phosphate incorporated/min/mg enzyme
- kcat, CPK1 [3, 8]: 5900 nmol phosphate incorporated/min/mg enzyme
- kcat, CPK10 [4, 7]: 1264 nmol phosphate incorporated/min/mg enzyme
- kcat, CPK10 [4, 8]: 1639 nmol phosphate incorporated/min/mg enzyme
- Kcat, CPK34 [2, 7]: 475 nmol phosphate incorporated/min/mg enzyme
- Kcat, CPK34 [2, 8]: 614 nmol phosphate incorporated/min/mg enzyme
